Measured values gathered from unrelated publications.
Each line is one published result; the experiments were not run side by side.
Target: G protein-coupled receptor kinase 4 (GRK4, Homo sapiens, UniProt P32298)

O=C1Nc2ccc(Cl)cc2C1=Cc1cc(Cl)c(O)c(Cl)c1 — remaining signal (cell-free assay; 0.5 µM): 108%
CC(=O)N1CCC(c2ccc(C(=O)NC(=N)N)cc2C(F)(F)F)CC1 — remaining binding (cell-free assay, competition with immobilised ligand; 1 µM): 100%
Cc1ccc(C(=O)Nc2ccc(CN3CCN(C)CC3)c(C(F)(F)F)c2)cc1C#Cc1cnc2cccnn12 — remaining activity (enzyme activity, inhibitor; 23.5 nM): 96%
C[C@H](c1ccc(F)cc1)N(Cc1cccc(C(=O)O)c1)C(=O)c1cnc2ccccc2c1 — remaining binding (cell-free assay, competition with immobilised ligand; 1 µM): 100%
Nc1ncnc2occ(-c3ccc(NC(=O)Nc4cc(C(F)(F)F)ccc4F)cc3)c12 — remaining signal (cell-free assay, inhibitor; 20 µM): 89%
O=C(Nc1ccc(Oc2ccc(F)cc2)cc1)N1CCc2ncccc2[C@H]1c1ccc(F)cc1 — remaining binding (cell-free assay, competition with immobilised ligand; 1 µM): 93%
CC(C)(O)[C@H]1CC[C@H](Nc2ccc3ncc(-c4cccc(C(F)(F)F)c4)n3n2)CC1 — remaining activity (enzyme activity, inhibitor; 1 µM): 96.5%
CN(C)C1CCN(CC#Cc2nn(C3CCCC3)c3nc(NCc4ccccc4)ncc23)C1 (centres unmarked) — inhibition (enzyme activity, inhibitor, FRET; 10 µM): -6%
CCN(CC)CCNC(=O)c1c(C)[nH]c(/C=C2\C(=O)Nc3ccc(F)cc32)c1C — remaining signal (cell-free assay; 0.5 µM): 75.8%
O=C(Nc1cnn(-c2csc(C(=O)NC3COC3)c2)c1)Nc1c(F)cccc1Cl — remaining activity (enzyme activity, inhibitor; 5 µM): 93.6%
O=c1nc(-c2ccccn2)sc2ccccc12 — remaining binding (binding, competition with immobilised ligand; 1 µM): 100%
COc1cc2ncnc(Nc3ccc(Oc4ccccc4)c(C)c3C)c2cc1OC — inhibition (enzyme activity, inhibitor; 1 µM): -4%
CC(C)(C)c1nc(-c2cccc(NS(=O)(=O)c3c(F)cccc3F)c2F)c(-c2ccnc(N)n2)s1 — remaining activity (enzyme activity, inhibitor, radiometric; 1 µM): 59%
O=C1NC(=O)c2cc(Nc3ccc(F)cc3)c(Nc3ccc(F)cc3)cc21 — remaining signal (cell-free assay; 0.5 µM): 103%
